Measurements: ChEMBL document CHEMBL1149047, “New teleocidin-related metabolites, (-)-7-geranylindolactam V and blastmycetin F, from Streptoverticillium blastmyceticum” (J Nat Prod, 1994)

Tests used:
[1] = tested on: HeLa; assay: Tumor promoter activity in human HeLa cells assessed as enhancement of incorporation of 32Pi into phospholipid per mg of protein at 0.1 nM; assay type: ADME, cell-based; settings: 0.0001 µM
In short: (§1)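 HeLa cells treated with compound in 0.2% DMSO (vehicle control). Radioactive inorganic phosphate (32Pi) uptake into phospholipids measured by a previously reported method with slight modifications. Results given as cpm per mg protein relative to the DMSO control, with standard deviation. Compound tested at 10^-10 to 10^-7 M.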

[2] = tested on: HeLa; assay: Tumor promoter activity in human HeLa cells assessed as enhancement of incorporation of 32Pi into phospholipid per mg of protein at 1 nM; assay type: ADME, cell-based; settings: 0.001 µM; in short: as §1
[3] = tested on: HeLa; assay: Tumor promoter activity in human HeLa cells assessed as enhancement of incorporation of 32Pi into phospholipid per mg of protein at 0.1 uM; assay type: ADME, cell-based; in short: as §1
[4] = tested on: HeLa; assay: Tumor promoter activity in human HeLa cells assessed as enhancement of incorporation of 32Pi into phospholipid per mg of protein at 10 nM; assay type: ADME, cell-based; settings: 0.01 µM; in short: as §1
[5] = Displacement of [3H]TPA from phorbol ester receptor in ICR mouse epidermal particulate
In short: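 Competition for specific [3H]-TPA binding to a particulate fraction from dorsal epidermis of female ICR mice, by the cold Me2CO filter method with slight modifications. IC50 (concentration giving 50% inhibition) found by probit analysis. Because IC50 drifts between particulate preparations, all compounds were run together on one fraction. Value reported as log 1/M.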

## C=C[C@@]1(C)CC[C@](C)(C(C)C)c2cc3c4c(c[nH]c4c21)C[C@@H](CO)NC(=O)[C@H](C(C)C)N3C
[1]
  relative 32Pi incorporation: 1.19
[2]
  relative 32Pi incorporation: 1.82
[3]
  relative 32Pi incorporation: 7.46
[4]
  relative 32Pi incorporation: 6.72

## C=C[C@](C)(CCC=C(C)C)c1ccc2c3c(c[nH]c13)C[C@@H](CO)NC(=O)[C@H](C(C)C)N2C
[1]
  relative 32Pi incorporation: 1.05
[2]
  relative 32Pi incorporation: 1.57
[3]
  relative 32Pi incorporation: 8.36
[4]
  relative 32Pi incorporation: 4.59

## CC(C)=CCC/C(C)=C/Cc1ccc2c3c(c[nH]c13)C[C@@H](CO)NC(=O)[C@H](C(C)C)N2C
[1]
  relative 32Pi incorporation: 0.97
[2]
  relative 32Pi incorporation: 1.41
[5]
  pIC50: 8.05
[3]
  relative 32Pi incorporation: 6.64
[4]
  relative 32Pi incorporation: 2.61
